Source: PubChem (several laboratories)
PfG6PD inh: PfG6PD (Plasmodium falciparum) enzyme inhibition | PfGluPho enzyme, NADPH resazurin-diaphorase fluorescence | inhibition, % at 20 µM | 350,000 tested, 0.78% active;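 active = inhibition reaching at least a set limit at 20 µM in the primary screen, cut at about 59% in these data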
DTT redox prof: compounds producing H2O2 with reducing agent – biochemical, NIH compound library profiling, artefact control for MLSCN library redox annotation, primary screen. 200,000 tested, 0.03% active. DTT-dependent redox cycling H2O2, phenol red/HRP absorbance; 100% = 100 µM peroxide control, 0% = buffer. activation, % at 10 µM;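 active = activation of at least 50% relative to the plate's high and low controls in the primary single-dose screen; inactive = activation below 50%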;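 also: compound incubated with DTT at 0.8 mM final as the reducing agent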
Lmaj promast: reduces viability of Leishmania major promastigotes. inhibition, % at 10 µM. 200,000 tested, 9% active. resazurin fluorescence viability;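 also: promastigotes grown with compound for 44 hours at 28 °C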
Diaphorase inh: inhibits diaphorase or chemically oxidizes, flagging diaphorase assay artifacts. diaphorase resazurin-to-resorufin fluorescence, NADH, 16 min; bacterial (C. kluyveri) enzyme, not human. inhibition, % at 20 µM. 190,000 tested, 0.69% active. AID 1217;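 active = primary screen inhibition at 20 µM above a set limit, cut at about 50% in these data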
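Assay system – diaphorase enzyme from Clostridium kluyveri · Amount – diaphorase 0.14 U/mL (working solution) · Times – reaction incubation of 16 min at room temperature · Controls – No-NADH positive control and DMSO neutral control · Signal – resorufin fluorescence 544/590 nm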
Diaphorase act: diaphorase activation or chemical reduction counter-screen. AID 1229. 190,000 tested, 0.005% active. activation factor at 20 µM. Diaphorase/resazurin coupled assay, resorufin fluorescence, 16 min; active compounds read high; 1 = vehicle wells, 0 = NADH-free wells;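 active = diaphorase activity raised at least twofold by the compound at 20 µM; inactive = activation factor below 2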
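System – purified diaphorase enzyme from Clostridium kluyveri · Input – enzyme 0.07 U/mL final · Also added – final NADH 0.114 mM, resazurin 0.1 mM · Measured by – fluorescence of resorufin, 544 nm excitation, 590 nm emission · Timing – 16 min enzyme reaction, ambient temperature · Measure – resorufin increase flagging diaphorase activators or reducers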
G6PDH counter: L. mesenteroides G6PDH inhibition counter-screen; Purified L. mesenteroides G6PDH, diaphorase/resazurin coupled fluorescence, 45 min; inhibition, % at 5 µM; 200,000 tested, 0.12% active
Hits are given with their value. The full list was thinned out, with hits kept by preference. Rule as the data show it, unless noted: active = inhibition above about 50%; inactive = the rest.

What do the screens show for `CCC[C@@H]1Cc2ccccc2N1C(C)=O`?
PfG6PD inh: inactive

How did CSc1ccc(CNCCCN(C)C)cc1 do in these assays?
PfG6PD inh: inactive; DTT redox prof: inactive; Lmaj promast: inactive; Diaphorase inh: inactive; Diaphorase act: inactive; G6PDH counter: inactive

How did CCOC(=O)c1c(NC(=O)CN2CCN(C(=O)c3ccco3)CC2)sc2c1CCCC2 do in these assays?
PfG6PD inh: inactive; DTT redox prof: inactive; Lmaj promast: 52; Diaphorase inh: inactive; Diaphorase act: inactive; G6PDH counter: inactive

What do the screens show for `O=C1[C@@H]2Cc3c([nH]c4ccccc34)CN2C(=O)CN1CCCCCO`?
PfG6PD inh: inactive

What do the screens show for `COc1ccc(C2CC(c3ccccc3OC(C)=O)=NN2C(=O)/C=C/c2ccccc2)cc1` (stereo not given)?
PfG6PD inh: inactive; DTT redox prof: inactive; Lmaj promast: 97; Diaphorase inh: inactive; Diaphorase act: inactive; G6PDH counter: inactive

What do the screens show for `CN(C(=O)CCc1ccccc1)c1nnc(-c2ccncc2)s1`?
PfG6PD inh: inactive; DTT redox prof: inactive; Lmaj promast: inactive; Diaphorase inh: inactive; Diaphorase act: inactive; G6PDH counter: inactive

What do the screens show for `Cc1ccc(C(=O)N2CCN(C)CC2)cc1[N+](=O)[O-]`?
PfG6PD inh: inactive

What do the screens show for `Cc1cc(C)cc(NC(=O)CSc2nc(CSc3ccc(Cl)cc3)cc(=O)[nH]2)c1`?
PfG6PD inh: inactive

What do the screens show for `COc1ccc(/C=N/NC(=O)c2cc(C34CC5CC(CC(C5)C3)C4)[nH]n2)cc1O`?
PfG6PD inh: inactive; DTT redox prof: inactive; Lmaj promast: 90; Diaphorase inh: inactive; Diaphorase act: inactive; G6PDH counter: inactive

Results for C[N+]1=C(/C=C/Nc2ccccc2Cl)C(C)(C)c2ccccc21 ?
PfG6PD inh: inactive; DTT redox prof: inactive; Lmaj promast: 98; Diaphorase inh: inactive; Diaphorase act: inactive; G6PDH counter: inactive

Results for Cc1nn(C2CCS(=O)(=O)C2)c2nc(C3CC3)cc(C(=O)Nc3cccc(C#N)c3)c12 (stereo not given) ?
PfG6PD inh: inactive

What do the screens show for `Cc1nn(-c2ccccc2)c2sc(C(=O)OCC(=O)N3CCCCC3)cc12`?
PfG6PD inh: inactive; Diaphorase inh: inactive; Diaphorase act: inactive; G6PDH counter: inactive

How did COc1ccc(-c2cc(CNC(=O)CCl)on2)cc1 do in these assays?
PfG6PD inh: inactive; DTT redox prof: inactive; Lmaj promast: 66; Diaphorase inh: inactive; Diaphorase act: inactive; G6PDH counter: inactive

Results for O=C(Cc1ccc(NC(=O)C2CCN(C(=O)C3CC3)CC2)cc1)Nc1ccc(C(=O)N2CCOCC2)cc1 ?
PfG6PD inh: inactive

What do the screens show for `COc1cc(C(=O)NCC2CCCO2)cc(OC)c1OC` (stereo not given)?
PfG6PD inh: inactive; DTT redox prof: inactive; Lmaj promast: inactive; Diaphorase inh: inactive; Diaphorase act: inactive; G6PDH counter: inactive

How did c1ccc(COc2cccc(CNCc3cccnc3)c2)cc1 do in these assays?
PfG6PD inh: inactive; DTT redox prof: inactive; Lmaj promast: 98; Diaphorase inh: inactive; Diaphorase act: inactive; G6PDH counter: inactive

What do the screens show for `COc1ccc(C2=NN(C(=O)c3cccc([N+](=O)[O-])c3)C(c3cccc([N+](=O)[O-])c3)C2)cc1` (stereo not given)?
PfG6PD inh: inactive; DTT redox prof: inactive; Lmaj promast: 52.6; Diaphorase inh: inactive; Diaphorase act: inactive; G6PDH counter: inactive

Results for CCCNC(=O)NC(=O)COC(=O)c1ccc(S(=O)(=O)N(C)c2ccccc2OC)cc1 ?
PfG6PD inh: inactive; DTT redox prof: inactive; Lmaj promast: 73; Diaphorase inh: inactive; Diaphorase act: inactive; G6PDH counter: inactive

How did Cc1c(Cc2ccccc2)c(=O)oc2cc(O)ccc12 do in these assays?
PfG6PD inh: inactive

How did CCN1CCCC1CNC(=O)c1cc2c(-c3ccc(Cl)cc3)nn(C)c2s1 (stereo not given) do in these assays?
PfG6PD inh: inactive; DTT redox prof: inactive; Lmaj promast: 99.6; Diaphorase inh: inactive; Diaphorase act: inactive; G6PDH counter: inactive

What do the screens show for `CCc1nnc(NC(=O)CCN(c2cc(C)cc(C)c2)S(=O)(=O)c2ccc(Cl)cc2)s1`?
PfG6PD inh: inactive; DTT redox prof: inactive; Lmaj promast: 79; Diaphorase inh: inactive; Diaphorase act: inactive; G6PDH counter: inactive

What do the screens show for `CCc1ccccc1NC(=O)NC1CC2CCC(C1)N2Cc1cccs1` (stereo not given)?
PfG6PD inh: inactive; DTT redox prof: inactive; Lmaj promast: 76; Diaphorase inh: inactive; Diaphorase act: inactive; G6PDH counter: inactive

How did COc1ccc(CN(C(=O)Cc2cccs2)C(C(=O)NC2CCCC2)c2ccncc2)cc1 (stereo not given) do in these assays?
PfG6PD inh: inactive; DTT redox prof: inactive; Lmaj promast: 56.9; Diaphorase inh: inactive; Diaphorase act: inactive; G6PDH counter: inactive

What do the screens show for `CCN(CC)CC#CCC(O)(c1ccccc1)c1ccccc1`?
PfG6PD inh: inactive; DTT redox prof: inactive; Lmaj promast: 77; Diaphorase inh: inactive; Diaphorase act: inactive; G6PDH counter: inactive

What do the screens show for `Cn1c(-c2ccc(Cl)cc2)cnc1NCc1cc2c(cc1[N+](=O)[O-])OCO2`?
PfG6PD inh: inactive; DTT redox prof: inactive; Lmaj promast: 98; Diaphorase inh: inactive; Diaphorase act: inactive; G6PDH counter: inactive

What do the screens show for `CC(C)[C@H](NC(N)=O)C(=O)NCCc1ccc(Cl)cc1`?
PfG6PD inh: inactive; DTT redox prof: inactive; Lmaj promast: inactive; Diaphorase inh: 67; Diaphorase act: inactive; G6PDH counter: inactive

How did FC(F)(F)c1cccc(Cc2noc(CN3CCC(c4ccncc4)CC3)n2)c1 do in these assays?
PfG6PD inh: inactive; DTT redox prof: inactive; Lmaj promast: 98.4; Diaphorase inh: inactive; Diaphorase act: inactive; G6PDH counter: inactive

What do the screens show for `CCOc1ccc(S(=O)(=O)Nc2nc3ccccc3nc2N2CCN(C)CC2)cc1`?
PfG6PD inh: inactive; DTT redox prof: inactive; Lmaj promast: 100; Diaphorase inh: inactive; Diaphorase act: inactive; G6PDH counter: inactive

What do the screens show for `CC(=O)NS(=O)(=O)c1ccc(NS(=O)(=O)c2ccccc2[N+](=O)[O-])cc1`?
PfG6PD inh: inactive

How did O=c1cc(CN2CCN(c3cccc(C(F)(F)F)c3)CC2)nc2sccn12 do in these assays?
PfG6PD inh: inactive
